High-throughput results as filed in PubChem BioAssay.
An excerpt weighted towards active compounds, which were near 1.8% of everything screened.
MsrA inh – inhibits bovine methionine sulfoxide reductase A | purified bovine MsrA, absorbance read-out | inhibition, % at 15.5 µM | 360,000 compounds, 0.75% hits | AID 651718;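 also: 0% = vehicle wells with enzyme and 100% = reference inhibitor wells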
DAGLB inhibitor – diacylglycerol lipase beta (human) inhibition | HEK293T DAGLB membrane lysate, EnzChek fluorogenic substrate | inhibition, % at 5.17 µM | 340,000 compounds, 0.059% hits | AID 504411; in the data active = inhibition above about 34%;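 also: 0% = enzyme with vehicle and 100% = wells lacking enzyme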
Target sequence (Q8NCG7 whole entry, looked up): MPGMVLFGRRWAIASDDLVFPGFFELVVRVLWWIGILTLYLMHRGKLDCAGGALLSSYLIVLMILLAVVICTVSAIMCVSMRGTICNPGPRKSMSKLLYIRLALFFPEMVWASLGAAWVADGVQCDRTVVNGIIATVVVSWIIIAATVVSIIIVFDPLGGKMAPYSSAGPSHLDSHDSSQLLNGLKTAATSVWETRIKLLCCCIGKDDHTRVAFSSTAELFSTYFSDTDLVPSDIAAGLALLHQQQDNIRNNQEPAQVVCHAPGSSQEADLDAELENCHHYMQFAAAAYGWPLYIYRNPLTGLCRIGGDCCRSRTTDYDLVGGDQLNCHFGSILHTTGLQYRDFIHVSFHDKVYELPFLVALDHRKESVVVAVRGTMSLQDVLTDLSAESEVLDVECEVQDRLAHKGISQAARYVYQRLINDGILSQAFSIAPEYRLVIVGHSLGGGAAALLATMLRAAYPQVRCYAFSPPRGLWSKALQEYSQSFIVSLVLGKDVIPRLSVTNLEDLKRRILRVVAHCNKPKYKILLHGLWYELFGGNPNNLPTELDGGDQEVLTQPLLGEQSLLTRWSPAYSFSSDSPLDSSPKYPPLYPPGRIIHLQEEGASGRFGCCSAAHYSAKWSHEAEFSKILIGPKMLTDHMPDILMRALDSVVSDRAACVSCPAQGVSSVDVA
MT1-MMP act inh – blocks activation of human MT1-MMP; P50281; HT1080 RFP-PRO-GFP cells, GFP/RFP ratio fluorescence, overnight; percent of plate control window, DMSO zero; GFP/RFP ratio change, % at 20 µM; 360,000 compounds, 0.061% hits; AID 651647;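 active = GFP/RFP ratio change of at least 30% with cell ATP level not reduced by more than half and red fluorescence within 50% of control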
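Read-out: GFP/RFP fluorescence ratio; Test system: RFP-PRO-GFP reporter HT1080 cells; Compound dosing: single-point 20 µM compound, 1% DMSO; Times: overnight compound exposure at 37 °C.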
bovine MsrA act – activators of bovine methionine sulfoxide reductase A; purified bovine MsrA, absorbance read-out; activation, % at 10.6 µM; 360,000 compounds, 0.3% hits; AID 602163; in the data active = activation above about 7.5%;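 also: 0% = vehicle and 100% = reference activator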
beta cell repl – MIN6 beta-cell proliferation induction; 330,000 compounds, 0.29% hits; MIN6 cells proliferation, ATPlite luminescence, 48 h; cells starved in 0.2% serum; 100% = growth in 10% serum; proliferation, % at 10 µM;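 active = compounds whose signal lies at least 3.5 SD above the mean of all wells on their plate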;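 also: 0% = DMSO-treated cells in low-serum medium and 100% = 10% serum control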
SKN-1 inh – C. elegans SKN-1 inhibition; C. elegans VP596 Pgst-4::GFP/RFP ratio, acrylamide-induced, 24 h; inhibition, % at 21.8 µM; 360,000 compounds, 0.49% hits;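 active = interference check ratio from 0.5 to 1.5 plus GFP to RFP signal ratio inhibition reaching or exceeding a fixed threshold, cut at about 30% in these data, passing the limit was not always enough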
MsrA conf – bovine MsrA inhibition, confirmed; shares compounds with MsrA inh; purified bovine MsrA, absorbance read-out; inhibition, % at 15.5 µM; 2,300 compounds, 41% hits; AID 651822;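 also: coupled to thioredoxin reductase with NADPH and selenocystamine and DMSO as substrate; 0% = vehicle only and 100% = full effect of reference inhibitor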
* hit, by the source's call; / = no result shown. Rule as the data show it, unless noted: active = inhibition above about 4.5%; inactive = the rest.

SMILES	MsrA inh	DAGLB inhibitor	MT1-MMP act inh	bovine MsrA act	beta cell repl	SKN-1 inh	MsrA conf
COc1ccc(C(=O)NCCN2C(=O)S/C(=C\c3cccnc3)C2=O)cc1[N+](=O)[O-]	2	-2	4	1	-1	-3	/
C[C@H](CO)N1C[C@H](C)[C@H](CN(C)S(=O)(=O)c2ccccc2)OCc2cnnn2CCCC1=O	0	2	1	-4	/	-15	/
NC(=S)N/N=C/c1ccc(/C=N/NC(N)=S)cc1	10.0*	-1	1	-5	0	1	9.0*
Cc1ccsc1/C=N/NC(=O)c1ccco1	5.6*	0	1	-4	0	-6	5.8*
COc1cc(/C=N/N=C2/C(=O)Nc3ccccc32)ccc1O	4.9*	6	-2	-5	0	3	2
O=S1(=O)CC(N2CCC(c3ccccc3)CC2)CN1Cc1cn(Cc2ccc(C(F)(F)F)cc2)nn1 (stereo not drawn)	0	/	/	/	/	/	/
CC(C)CNc1ccc2c(c1)OC[C@H](C)NS2(=O)=O	0	/	/	/	/	/	/
COc1cccc(CNS(=O)(=O)c2cc(Br)ccc2Br)c1OC	0	/	/	/	/	/	/
COc1ccc(C(=O)NC2CCN(CC(=O)Nc3c(C)cccc3C)CC2)cc1OC	0	1	2	-9	-3	-15	/
CC1(C(=O)NS(=O)(=O)c2cccc(Cl)c2)CCN1C(=O)c1cccc2ccccc12 (stereo not drawn)	1	/	1	-3	/	0	/
N#CCC(=O)Nc1ccc(C(=O)NNC(=O)c2ccccc2-n2cccc2)cc1	0	3	-4	-4	-4	-3	/
CC(OC(=O)CCc1ccccc1)C(=O)Nc1ccc(Cl)cn1 (stereo not drawn)	-2	-5	-2	3	0	-8	/
CC(C)C[C@@H]1COc2cc(F)ccc2S(=O)(=O)N1	0	/	/	/	/	/	/
O=C(O)COc1ccccc1/C=N/NC(=O)/C(=C\c1ccc2c(c1)OCO2)NC(=O)c1ccccc1	5.5*	3	0	-6	4	3	4
Cc1cc(/C=C(\C#N)C(=O)Nc2ccccc2F)c(C)[nH]1	4.7*	-1	4	0	3	18	3
COc1cccc(CNC(=O)c2cc3oc4ccccc4c3n2C)c1OC	0	1	9	0	-4	-24	/
NS(=O)(=O)c1ccc(O)c(N2C(=O)c3cccc4c(C(=O)O)ccc(c34)C2=O)c1	5.0*	1	1	-1	4	4	4
COc1cc(/C=N/NC(=O)c2cc(C3CC3)[nH]n2)ccc1O	5.2*	-1	2	-6	-2	-7	3
O=C1NC(=O)/C(=C/c2ccc(O)cc2)S1	4.9*	1	-1	-6	2	0	4.6*
CC(=O)C(Sc1ncnc2c1nnn2-c1ccc(F)cc1)C(=O)N(C)C (stereo not drawn)	5.7*	/	/	/	-3	/	3
CC(C)N(C(=O)Cc1ccccc1[N+](=O)[O-])C(C)C	1	1	0	-1	-3	-4	/
N#Cc1c(-n2cccc2C=O)sc2c1CCCC2	11*	-6	-2	-5	-1	-2	10.0*
O=C1NC(=O)C(=Cc2ccc(Cl)c(Cl)c2)S1	2	13	-1	-1	/	-10	/
COc1cc(/C=C/c2ccc3c([N+](=O)[O-])cccc3n2)ccc1OCC(=O)O	0	5	-3	-2	-3	-8	/
COc1ccc(C(=O)N=c2sccn2C)cc1	5.8*	-1	-3	-3	-3	16	4
SMILES	MsrA inh	DAGLB inhibitor	MT1-MMP act inh	bovine MsrA act	beta cell repl	SKN-1 inh	MsrA conf
O=C(Cc1ccc(NC(=O)C2CCN(C(=O)CCc3ccccc3)CC2)cc1)Nc1cccc(C(=O)N2CCCC2)c1	3	/	/	/	/	/	/
O=C(COC(=O)CCCN1C(=O)c2cccc3cccc(c23)C1=O)Nc1ccc(Cl)cc1	4.8*	-1	1	-5	1	8	1
CCOC(=O)/C(C#N)=C1/C=CNC(=O)N1	4.7*	-1	-3	-10	0	-8	3
O=C(NCCc1c[nH]c2ccccc12)OCCSS(=O)(=O)O	12*	5	-2	-20	1	-10	4
CCOC(=O)/C(C#N)=C1/C=C(C)NC(c2ccccc2O)=N1	2	6	8	-1	-6	0	/
CCCCNC(=O)C[C@H]1C[C@@]2(C(=O)OC)C(=C[C@H](COCc3ccccc3)O[C@@H]2C)N(CCC2=CCCCC2)C1=O	-1	/	/	/	/	/	/
Cc1ccccc1SCC(=O)OCC(=O)NCc1ccccc1	-1	-7	6	-1	-3	23	/
Nc1ccc(-c2nc3ccc(N)cc3s2)cc1	5.6*	0	1	-7	-6	6	7.5*
O=C(O)c1ccc(N2C(=O)c3cccc4c(C(=O)O)ccc(c34)C2=O)cc1	5.5*	/	-1	-4	/	22	2
O=C1c2ccccc2C(c2nnnn2-c2ccc3c(c2)OCCO3)N1Cc1ccccc1 (stereo not drawn)	-1	/	-1	-2	/	3	/
CC(=O)C1=C(C)N(Cc2ccc(F)cc2)C(=S)NC1c1cccc(Cl)c1 (stereo not drawn)	0	/	/	/	/	/	/
CCOC(=O)Cc1csc(NC(=O)/C=C/c2ccc(Br)o2)n1	5.5*	7	-4	-9	-3	-5	4
CCN(CC)c1ccc(/C=N/NC(=O)c2ccco2)cc1	5.2*	1	-5	-7	/	2	4
Nc1cc2sc(-c3ccc(C(=O)O)cc3)nc2cc1Cl	5.5*	3	15	-3	-3	-9	4
COCCNC(=O)/C(C#N)=C/C=C/c1ccccc1	7.1*	2	-4	-4	-4	-2	5.3*
CCN(/N=C/C=C/c1ccccc1)c1cc(=O)n(C)c(=O)[nH]1	11*	-1	6	-8	4	-6	11*
CN(C)c1ccc(C(=O)Nc2nnc(C3=COCCO3)o2)cc1	5.1*	-1	6	-10	0	2	4
O=C(N[C@@H](Cc1cccnc1)C(=O)N1CCC[C@H]1C(=O)NCCc1ccccc1Cl)c1ccc(Cl)cc1Cl	2	/	/	/	/	/	/
Cc1ccc(/C=N\Nc2nc3ccc(Cl)cc3[nH]2)o1	4.7*	2	7	0	-3	6	4
